Data: ChEMBL document CHEMBL1144552, “Synthesis and antitumor activities of a series of novel quinoxalinhydrazides” (Bioorg Med Chem, 2007)
Activity calls are given as the source filed them. No cut-off for these calls is given here.

Legend:
HCT-116 [1] = experiment: Cytotoxicity against p53 deficient human HCT116 cells after 72 hrs by MTT assay; assay type: cell-based; conditions: HCT-116, 72 h
In short: (§1)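 Monolayer cultures in RPMI 1640 with 10% FBS and 2 mmol/L L-glutamine, 37 °C, 5% CO2, used in exponential growth and checked for mycoplasma by PCR. Cells were seeded in 96-well plates, allowed to attach, then exposed continuously to drug for 72 h. MTT (final 0.5 mg/mL) was added for 4 h at 37 °C, formazan dissolved in DMSO, absorbance read at 570 nm. Triplicate.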

MDA-MB-435 [2] = experiment: Cytotoxicity against human MDA-MB-435 cells after 72 hrs by MTT assay; assay type: cell-based; conditions: MDA-MB-435, 72 h; in short: as §1
HT-29 [3] = experiment: Cytotoxicity against human HT29 cells after 72 hrs by MTT assay; assay type: cell-based; conditions: HT-29, 72 h; in short: as §1
HCT-116 [4] = experiment: Cytotoxicity against human HCT116 cells expressing p53 gene after 72 hrs by MTT assay; assay type: cell-based; conditions: HCT-116, 72 h; in short: as §1
LNCaP [5] = experiment: Cytotoxicity against human LNCap cells after 72 hrs by MTT assay; assay type: cell-based; in short: as §1
MDA-MB-435 [6] = experiment: Inhibition of colony formation of human MDA-MB-435 cells at >=1 uM after 24 hrs; assay type: functional, cell-based
In short: (§2)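 Cells were plated at 100 cells/well in 6-well plates and allowed to attach. Serial dilutions were added the next day for 24 h exposure. Cells were then washed in PBS and grown in drug-free medium for 8–10 days until colonies formed. Colonies were fixed in 1% glutaraldehyde for 30 min, stained with 2% crystal violet for 30 min, imaged and counted. Means of at least three independent experiments.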

LNCaP [7] = experiment: Inhibition of colony formation of human LNCap cells at >=1 uM after 24 hrs; assay type: functional, cell-based; in short: as §2
HT-29 [8] = experiment: Inhibition of colony formation of human HT29 cells at >=1 uM after 24 hrs; assay type: functional, cell-based; in short: as §2
HCT-116 [9] = experiment: Inhibition of colony formation of p53 deficient human HCT116 cells at >=1 uM after 24 hrs; assay type: functional, cell-based; in short: as §2
HCT-116 [10] = experiment: Inhibition of colony formation of p53 expressing human HCT116 cells at >=1 uM after 24 hrs; assay type: functional, cell-based; in short: as §2

Structure (SMILES) | IC50 (HCT-116 [1]) [µM] | IC50 (MDA-MB-435 [2]) [µM] | IC50 (HT-29 [3]) [µM] | IC50 (HCT-116 [4]) [µM] | IC50 (LNCaP [5]) [µM] | Activity (MDA-MB-435 [6]) | Activity (LNCaP [7]) | Activity (HT-29 [8]) | Activity (HCT-116 [9]) | Activity (HCT-116 [10])
O=C(NNc1nc2cc(F)ccc2n2cccc12)c1cnccn1 | 0.9 | 4 | 0.9 | 0.6 | 0.4 |  |  |  |  | 
O=C(NNc1nc2cc(F)ccc2n2cccc12)c1cccnc1 | > 20 | > 20 | > 20 | > 20 |  |  |  |  |  | 
O=C(NNc1nc2cc(F)ccc2n2cccc12)c1ccco1 | > 20 | > 20 | > 20 | > 20 |  |  |  |  |  | 
O=C(NNc1nc2cc(F)ccc2n2cccc12)c1ccccn1 | > 20 | > 20 | 17 | > 20 | > 20 |  |  |  |  | 
O=C(NNc1nc2ccccc2n2cccc12)c1cc2ccccc2[nH]1 | > 20 | > 20 | > 20 | > 20 |  |  |  |  |  | 
NCCC(=O)NNc1nc2ccccc2n2cccc12 | > 20 | > 20 | > 20 | > 20 |  |  |  |  |  | 
O=C(NNc1nc2cccc(F)c2n2cccc12)c1cnccn1 | 0.3 | 3 | 0.3 | 0.4 | 0.4 | Active | Active | Active | Active | Active
O=C(NNc1nc2ccccc2n2cccc12)C1CSCN1 (centres undefined) | 10 | > 20 | 14 | 15 |  |  |  |  |  | 
COc1ccccc1C(=O)NNc1nc2ccccc2n2cccc12 | > 20 | > 20 | > 20 | > 20 |  |  |  |  |  | 
O=C(NNc1nc2ccccc2n2cccc12)c1ccc2cc[nH]c2c1 | > 20 | > 20 | > 20 | > 20 |  |  |  |  |  | 
O=C(NNc1nc2cc(F)ccc2n2cccc12)c1ccccc1F | > 20 | > 20 | > 20 | > 20 |  |  |  |  |  | 
O=C(NNc1nc2ccccc2n2cccc12)c1c[nH]c2ccccc12 | > 20 | > 20 | > 20 | > 20 |  |  |  |  |  | 
O=C(NNc1nc2cc(F)ccc2n2cccc12)c1cnc2ccccc2n1 | 11 | 15 | 13 | 8 |  |  |  |  |  | 
O=C(NNc1nc2cc(F)ccc2n2cccc12)c1cccs1 | > 20 | > 20 | > 20 | > 20 |  |  |  |  |  | 
